≈ marks a conversion by molar mass, not a printed value. Calls of active or inactive are those of the source. The rule behind the calls is not given here.
Experiments:
[1] = tested on: Staphylococcus aureus; assay: Antibacterial activity against methicillin-resistant Staphylococcus aureus NRS123-USA400 infected in mouse J774 cells assessed as reduction in intracellular bacterial cells at 2 times MIC incubated for 24 hrs followed by re-plating on TSA plate and measured after 18 to 22 hrs relative to control; assay type: functional; design: scale not given: the % may be the effect or the level left
How it was run: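 J774 murine macrophages were infected with MRSA USA400 and then treated at 2×MIC for 24 h, in triplicate. The read-out was percent reduction in intracellular colony-forming units versus untreated infected cells.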

[2] = tested on: Acinetobacter baumannii; assay: Antibacterial activity against carbapenem-resistant Acinetobacter baumannii ATCC BAA 1605 clinical isolates after 18 to 20 hrs in aerobic condition by CLSI-based broth microdilution assay; assay type: functional
[3] = tested on: Salmonella enteritidis; assay: Ratio of MBC to MIC for Salmonella enteritidis ATCC 13076 clinical isolates; assay type: functional, Salmonella enterica subsp. enterica serovar Enteritidis
[4] = tested on: Streptococcus pneumoniae; assay: Ratio of MBC to MIC for […] Streptococcus pneumoniae ATCC 700677 clinical isolates; assay type: functional
[5] = tested on: Enterococcus faecalis; assay: Ratio of MBC to MIC for vancomycin-resistant Enterococcus faecalis ATCC 51299 clinical isolates; assay type: functional
[6] = tested on: Klebsiella pneumoniae; assay: Ratio of MBC to MIC for Klebsiella pneumoniae BAA-1706 after 18 to 20 hrs in aerobic condition by CLSI-based broth microdilution assay; assay type: functional
[7] = tested on: Escherichia coli; assay: Antimicrobial activity against Escherichia coli JW55031 harboring deltatolC mutant after 18 to 20 hrs in aerobic condition by CLSI protocol based broth microdilution assay; assay type: functional
[8] = tested on: Salmonella enterica; assay: Antibacterial activity against Salmonella enterica NR-170 clinical isolates after 18 to 20 hrs in aerobic condition by CLSI-based broth microdilution assay; assay type: functional
[9] = tested on: Escherichia coli; assay: Ratio of MBC to MIC for Escherichia coli BW25113 clinical isolates; assay type: functional
[10] = tested on: Escherichia coli; assay: Antibacterial activity against carbapenem-resistant Escherichia coli BAA-2469 clinical isolates after 18 to 20 hrs in aerobic condition by CLSI-based broth microdilution assay; assay type: functional
[11] = tested on: Klebsiella pneumoniae; assay: Antibacterial activity against Klebsiella pneumoniae BAA-1706 clinical isolates after 18 to 20 hrs in aerobic condition by CLSI-based broth microdilution assay; assay type: functional
[12] = tested on: Acinetobacter baumannii; assay: Antibacterial activity against Acinetobacter baumannii NR 17786 clinical isolates after 18 to 20 hrs in aerobic condition by CLSI-based broth microdilution assay; assay type: functional
[13] = tested on: Staphylococcus aureus; assay: Antibacterial activity against linezolid-resistant/Methicillin-resistant Staphylococcus aureus NRS119 clinical isolates after 18 to 20 hrs in aerobic condition by CLSI protocol based broth microdilution assay; assay type: functional
[14] = tested on: Clostridioides difficile; assay: Ratio of MBC to MIC for Clostridium difficile ATCC BAA 1870; assay type: functional
[15] = tested on: Salmonella typhimurium; assay: Ratio of MBC to MIC for Salmonella typhimurium ATCC 700720 clinical isolates; assay type: functional, Salmonella enterica subsp. enterica serovar Typhimurium
[16] = tested on: Klebsiella pneumoniae; assay: Antibacterial activity against Klebsiella pneumoniae BAA-1144 clinical isolates after 18 to 20 hrs in aerobic condition by CLSI-based broth microdilution assay; assay type: functional
[17] = tested on: Staphylococcus aureus; assay: Ratio of MBC to MIC for Methicillin-sensitive Staphylococcus aureus NRS107 clinical isolates; assay type: functional
[18] = tested on: Acinetobacter baumannii; assay: Ratio of MBC to MIC for Acinetobacter baumannii ATCC BAA 1141 clinical isolates; assay type: functional
[19] = tested on: Staphylococcus epidermidis; assay: Antibacterial activity against Staphylococcus epidermidis NRS101 after 18 to 20 hrs in aerobic condition by CLSI-based broth microdilution assay; assay type: functional
[20] = tested on: Pseudomonas aeruginosa; assay: microbe, parasite or virus in culture; conditions: ATCC 9027
[21] = tested on: Acinetobacter baumannii; assay: microbe, parasite or virus in culture; conditions: ATCC BAA 1747
[22] = tested on: Escherichia coli; assay: Antibacterial activity against Escherichia coli ATCC 35150 clinical isolates after 18 to 20 hrs in aerobic condition by CLSI-based broth microdilution assay; assay type: functional
[23] = tested on: Streptococcus pneumoniae; assay: Antibacterial activity against cephalosporin-resistant Streptococcus pneumoniae ATCC 51916 clinical isolates after 18 to 20 hrs by CLSI-based broth microdilution assay; assay type: functional
[24] = tested on: Listeria monocytogenes; assay: Antibacterial activity against Listeria monocytogenes ATCC 19111 after 18 to 20 hrs in aerobic condition by CLSI-based broth microdilution assay; assay type: functional
[25] = tested on: Clostridioides difficile; assay: Antibacterial activity against Clostridium difficile ATCC BAA 1870 incubated for 48 hrs in anaerobic condition by CLSI-based broth microdilution assay; assay type: functional; conditions: ATCC BAA 1870, 48 h
[26] = tested on: Escherichia coli; assay: Inhibition of 6His tagged Escherichia coli UPPP expressed in Escherichia coli C41(DE3) cells preincubated for 15 mins followed by FPP substrate addition and measured after 20 mins by malachite green reagent based assay
[27] = tested on: Acinetobacter baumannii; assay: Antibacterial activity against Acinetobacter baumannii ATCC 19606 clinical isolates after 18 to 20 hrs in aerobic condition by CLSI-based broth microdilution assay; assay type: functional; conditions: ATCC 19606 = CIP 70.34 = JCM 6841
[28] = tested on: Pseudomonas aeruginosa; assay: Antibacterial activity against Pseudomonas aeruginosa ATCC 15442 clinical isolates after 18 to 20 hrs in aerobic condition by CLSI-based broth microdilution assay; assay type: functional
[29] = tested on: Staphylococcus epidermidis; assay: Ratio of MBC to MIC for Staphylococcus epidermidis NRS101 clinical isolates; assay type: functional
[30] = tested on: Enterococcus faecium; assay: Antibacterial activity against vancomycin-resistant Enterococcus faecium ATCC 700221 clinical isolates after 18 to 20 hrs in aerobic condition by CLSI-based broth microdilution assay; assay type: functional
[31] = tested on: Shigella flexneri; assay: Antibacterial activity against Shigella flexneri ATCC 9199 clinical isolates after 18 to 20 hrs in aerobic condition by CLSI-based broth microdilution assay; assay type: functional
[32] = tested on: Escherichia coli; assay: Antibacterial activity against carbapenem-resistant Escherichia coli BAA-2452 clinical isolates after 18 to 20 hrs in aerobic condition by CLSI-based broth microdilution assay; assay type: functional
[33] = tested on: Acinetobacter baumannii; assay: Ratio of MBC to MIC for Acinetobacter baumannii NR 17785 clinical isolates; assay type: functional
[34] = tested on: Staphylococcus aureus; assay: Antibacterial activity against Methicillin-resistant Staphylococcus aureus NRS385-USA500 clinical isolates after 18 to 20 hrs in aerobic condition by CLSI protocol based broth microdilution assay; assay type: functional
[35] = tested on: Acinetobacter baumannii; assay: Ratio of MBC to MIC for Acinetobacter baumannii NR 17786 clinical isolates; assay type: functional
[36] = tested on: Staphylococcus aureus; assay: Antibacterial activity against Methicillin-sensitive Staphylococcus aureus NRS107 clinical isolates after 18 to 20 hrs in aerobic condition by CLSI protocol based broth microdilution assay; assay type: functional

C/C(=N\NC1=NCCN1)c1cnn(-c2ccc(C#CC3CCCC3)cc2)c1C
Activity [1]: 98.4% | MIC [2]: 16 µg/mL (≈ 42.7 µM) | Ratio [3]: >=1 | Ratio [4]: <3 | Ratio [5]: <3 | Ratio [6]: >=1 | MIC [7]: 4 µg/mL (≈ 10.7 µM) | MIC [8]: 32 µg/mL (≈ 85.4 µM) | Ratio [9]: >=1 | MIC [10]: 32 µg/mL (≈ 85.4 µM) | MIC [11]: 32 µg/mL (≈ 85.4 µM) | MIC [12]: 16 µg/mL (≈ 42.7 µM) | MIC [13]: 4 µg/mL (≈ 10.7 µM) | Ratio [14]: <3 | Ratio [15]: >=1 | MIC [16]: 64 µg/mL (≈ 171 µM) | Ratio [17]: <=2 | Ratio [18]: >=1 | MIC [19]: 2 µg/mL (≈ 5.34 µM) | MIC [20]: 32 µg/mL (≈ 85.4 µM) | MIC [21]: 16 µg/mL (≈ 42.7 µM) | MIC [22]: 16 µg/mL (≈ 42.7 µM) | MIC [23]: 8 µg/mL (≈ 21.4 µM) | MIC [24]: 4 µg/mL (≈ 10.7 µM) | MIC [25]: 4 µg/mL (≈ 10.7 µM) | inhibition [26]: inactive | MIC [27]: 16 µg/mL (≈ 42.7 µM) | MIC [28]: 64 µg/mL (≈ 171 µM) | Ratio [29]: <3 | MIC [30]: 4 µg/mL (≈ 10.7 µM) | MIC [31]: 32 µg/mL (≈ 85.4 µM) | MIC [32]: 16 µg/mL (≈ 42.7 µM) | Ratio [33]: >=1 | MIC [34]: 4 µg/mL (≈ 10.7 µM) | Ratio [35]: >=1 | MIC [36]: 2 µg/mL (≈ 5.34 µM)

CCCCCC#Cc1ccc(-n2ncc(/C(C)=N/NC(=N)N)c2C)cc1
MIC [2]: 8 µg/mL (≈ 22.8 µM) | Ratio [3]: >=1 | Ratio [4]: <3 | Ratio [5]: <3 | Ratio [6]: >=1 | MIC [7]: 4 µg/mL (≈ 11.4 µM) | MIC [8]: 8 µg/mL (≈ 22.8 µM) | Ratio [9]: >=1 | MIC [10]: 8 µg/mL (≈ 22.8 µM) | MIC [11]: 8 µg/mL (≈ 22.8 µM) | MIC [12]: 8 µg/mL (≈ 22.8 µM) | MIC [13]: 2 µg/mL (≈ 5.71 µM) | Ratio [14]: <3 | Ratio [15]: >=1 | MIC [16]: 16 µg/mL (≈ 45.7 µM) | Ratio [17]: <=2 | Ratio [18]: >=1 | MIC [19]: 2 µg/mL (≈ 5.71 µM) | MIC [20]: 16 µg/mL (≈ 45.7 µM) | MIC [21]: 4 µg/mL (≈ 11.4 µM) | MIC [22]: 8 µg/mL (≈ 22.8 µM) | MIC [23]: 2 µg/mL (≈ 5.71 µM) | MIC [24]: 2 µg/mL (≈ 5.71 µM) | MIC [25]: 4 µg/mL (≈ 11.4 µM) | inhibition [26]: inactive | MIC [27]: 4 µg/mL (≈ 11.4 µM) | MIC [28]: 32 µg/mL (≈ 91.3 µM) | Ratio [29]: <3 | MIC [30]: 2 µg/mL (≈ 5.71 µM) | MIC [31]: 8 µg/mL (≈ 22.8 µM) | MIC [32]: 16 µg/mL (≈ 45.7 µM) | Ratio [33]: >=1 | MIC [34]: 2 µg/mL (≈ 5.71 µM) | Ratio [35]: >=1 | MIC [36]: 2 µg/mL (≈ 5.71 µM)

C/C(=N\NC(=N)N)c1cnn(-c2ccc(C#CC3(O)CCCCC3)cc2)c1C
MIC [2]: 32 µg/mL (≈ 84.5 µM) | Ratio [3]: >=1 | Ratio [4]: <3 | Ratio [5]: <3 | Ratio [6]: >=1 | MIC [7]: 4 µg/mL (≈ 10.6 µM) | MIC [8]: 16 µg/mL (≈ 42.3 µM) | Ratio [9]: >=1 | MIC [10]: 64 µg/mL (≈ 169 µM) | MIC [11]: 8 µg/mL (≈ 21.1 µM) | MIC [12]: 16 µg/mL (≈ 42.3 µM) | MIC [13]: 2 µg/mL (≈ 5.28 µM) | Ratio [14]: <3 | Ratio [15]: >=1 | MIC [16]: 16 µg/mL (≈ 42.3 µM) | Ratio [17]: <=2 | Ratio [18]: >=1 | MIC [19]: 4 µg/mL (≈ 10.6 µM) | MIC [20]: 32 µg/mL (≈ 84.5 µM) | MIC [21]: 16 µg/mL (≈ 42.3 µM) | MIC [22]: 16 µg/mL (≈ 42.3 µM) | MIC [23]: 4 µg/mL (≈ 10.6 µM) | MIC [24]: 2 µg/mL (≈ 5.28 µM) | MIC [25]: 4 µg/mL (≈ 10.6 µM) | MIC [27]: 4 µg/mL (≈ 10.6 µM) | MIC [28]: 64 µg/mL (≈ 169 µM) | Ratio [29]: <3 | MIC [30]: 2 µg/mL (≈ 5.28 µM) | MIC [31]: 16 µg/mL (≈ 42.3 µM) | MIC [32]: 64 µg/mL (≈ 169 µM) | Ratio [33]: >=1 | MIC [34]: 2 µg/mL (≈ 5.28 µM) | Ratio [35]: >=1 | MIC [36]: 4 µg/mL (≈ 10.6 µM)

Reference: ChEMBL document CHEMBL4334464, “From Phenylthiazoles to Phenylpyrazoles: Broadening the Antibacterial Spectrum toward Carbapenem-Resistant Bacteria” (J Med Chem, 2019)
